Test results from ChEMBL document CHEMBL3352600, “Structure-Based Design of Reactive Nucleosides for Site-Specific Modification of the A2A Adenosine Receptor” (ACS Med Chem Lett, 2014).

Columns and labels:
Adenosine receptor A1 = target: T1, Adenosine receptor A1 (Homo sapiens, UniProt P30542); experiment: Displacement of [3H]R-PIA from human adenosine A1 receptor expressed in CHO cells; assay type: cell-based
T1 sequence (P30542 whole entry): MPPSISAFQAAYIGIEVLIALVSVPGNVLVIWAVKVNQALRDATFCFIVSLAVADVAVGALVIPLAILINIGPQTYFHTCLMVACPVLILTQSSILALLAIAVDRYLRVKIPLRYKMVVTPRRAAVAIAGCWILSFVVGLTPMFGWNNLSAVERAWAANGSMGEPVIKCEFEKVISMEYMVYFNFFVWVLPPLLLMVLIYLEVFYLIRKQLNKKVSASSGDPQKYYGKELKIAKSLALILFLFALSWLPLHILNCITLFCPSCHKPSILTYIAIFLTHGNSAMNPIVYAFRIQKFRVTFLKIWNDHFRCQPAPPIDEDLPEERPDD

Adenosine receptor A2a [1] = target: T2, Adenosine receptor A2a (Homo sapiens, UniProt P29274); experiment: Displacement of [3H]2-[p-(2-carboxyethyl)phenyl-ethylamino]-5'-N-ethylcarboxamidoadenosine from human adenosine A2a receptor expressed in HEK293 cells; assay type: cell-based
Target sequence in this assay (P29274 whole entry): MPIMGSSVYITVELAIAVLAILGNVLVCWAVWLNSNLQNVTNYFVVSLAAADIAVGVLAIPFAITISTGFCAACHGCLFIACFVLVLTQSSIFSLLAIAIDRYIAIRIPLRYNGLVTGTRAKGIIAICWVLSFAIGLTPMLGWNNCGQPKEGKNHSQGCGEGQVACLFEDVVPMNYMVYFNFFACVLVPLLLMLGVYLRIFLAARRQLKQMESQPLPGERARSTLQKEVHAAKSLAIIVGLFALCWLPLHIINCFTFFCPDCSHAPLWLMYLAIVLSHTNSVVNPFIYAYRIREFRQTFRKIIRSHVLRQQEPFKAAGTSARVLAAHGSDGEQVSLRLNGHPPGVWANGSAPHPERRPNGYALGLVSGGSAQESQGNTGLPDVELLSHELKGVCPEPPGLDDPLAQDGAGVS

Adenosine receptor A3 = target: T3, Adenosine receptor A3 (Homo sapiens, UniProt P0DMS8); experiment: Displacement of [125I]I-AB-MECA from human adenosine A3 receptor expressed in CHO cells; assay type: cell-based
T3 sequence (P0DMS8 whole entry): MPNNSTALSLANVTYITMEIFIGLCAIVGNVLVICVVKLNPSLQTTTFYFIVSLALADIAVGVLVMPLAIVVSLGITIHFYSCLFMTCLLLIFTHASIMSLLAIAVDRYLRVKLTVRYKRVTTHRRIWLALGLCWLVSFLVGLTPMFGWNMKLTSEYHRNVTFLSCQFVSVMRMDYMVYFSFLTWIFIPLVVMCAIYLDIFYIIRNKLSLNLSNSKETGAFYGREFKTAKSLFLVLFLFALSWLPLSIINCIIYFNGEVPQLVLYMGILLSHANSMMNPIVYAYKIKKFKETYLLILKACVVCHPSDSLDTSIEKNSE

Homo sapiens [2] = organism: Homo sapiens; experiment: Selectivity ratio of Ki for human adenosine A1 receptor to Ki for human adenosine A2A receptor
Homo sapiens [3] = organism: Homo sapiens; experiment: Selectivity ratio of Ki for human adenosine A3 receptor to Ki for human adenosine A2A receptor
Adenosine receptor A2a [4] = target: T2, Adenosine receptor A2a; experiment: Agonist activity at human adenosine A2a receptor expressed in CHO cells assessed as stimulation of cAMP formation after 24 hrs; assay type: functional, cell-based
Target sequence in this assay (P29274 whole entry): as the sequence (P29274 whole entry) above

Adenosine receptor A2a [5] = target: T2, Adenosine receptor A2a; experiment: Displacement of [3H]2-[p-(2-carboxyethyl)phenyl-ethylamino]-5'-N-ethylcarboxamidoadenosine from human adenosine A2a receptor expressed in HEK293 cells assessed as radioligand binding at 1 uM preincubated for 30 mins; assay type: cell-based
How it was run: (§1)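 Membranes of HEK293 cells stably expressing human A2A receptor were preincubated with compound (1 μM, 30 min). Membranes were then washed by repeated centrifugation cycles. Residual specific binding was measured with agonist [3H]CGS21680 (10 nM) or antagonist [3H]7 (1.0 nM) and expressed as percent binding remaining.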
Target sequence in this assay (P29274 whole entry): as the sequence (P29274 whole entry) above

Adenosine receptor A2a [6] = target: T2, Adenosine receptor A2a; experiment: Displacement of [3H]4-[2-[7-amino-2-(2-furyl)-1,2,4-triazolo[1,5-a][1,3,5]triazin-5-yl-amino]ethylphenol from human adenosine A2a receptor expressed in HEK293 cells assessed as radioligand binding at 1 uM preincubated for 30 mins; assay type: cell-based; how it was run: as §1
Target sequence in this assay (P29274 whole entry): as the sequence (P29274 whole entry) above

Adenosine receptor A2a [7] = target: T2, Adenosine receptor A2a; experiment: Displacement of [3H]4-[2-[7-amino-2-(2-furyl)-1,2,4-triazolo[1,5-a][1,3,5]triazin-5-yl-amino]ethylphenol from wild type human adenosine A2a receptor expressed in COS-7 cells assessed as radioligand Kd compound preincubated for 30 mins
Target sequence in this assay (P29274 whole entry): as the sequence (P29274 whole entry) above

Adenosine receptor A2a [8] = target: T2, Adenosine receptor A2a; experiment: Displacement of [3H]4-[2-[7-amino-2-(2-furyl)-1,2,4-triazolo[1,5-a][1,3,5]triazin-5-yl-amino]ethylphenol from human adenosine A2a receptor K150A mutant expressed in COS-7 cells assessed as radioligand Bmax per mg of protein compound preincubated for 30 mins
Target sequence in this assay (P29274 whole entry, looked up): as the sequence (P29274 whole entry) above

Adenosine receptor A2a [9] = target: T2, Adenosine receptor A2a; experiment: Displacement of [3H]4-[2-[7-amino-2-(2-furyl)-1,2,4-triazolo[1,5-a][1,3,5]triazin-5-yl-amino]ethylphenol from human adenosine A2a receptor K153A mutant expressed in COS-7 cells assessed as radioligand Bmax per mg of protein compound preincubated for 30 mins
Target sequence in this assay (P29274 whole entry, looked up): as the sequence (P29274 whole entry) above

[10] = target: T4, Adenosine receptor A1 (Homo sapiens) (UniProt P30542); experiment: Displacement of [3H]R-PIA from human adenosine A1 receptor expressed in CHO cells at 10 uM; assay type: cell-based
T4 sequence (whole entry): T1 sequence (P30542 whole entry)
How it was run: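 Single-point test at 10 μM on membranes of CHO cells stably expressing human A1 receptor, read as percent inhibition of [3H]R-PIA agonist binding. Nonspecific binding was defined with 10 μM NECA.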

Ki (Adenosine receptor A1)	Ki (Adenosine receptor A2a [1])	Ki (Adenosine receptor A3)	Ratio Ki (Homo sapiens [2])	Ratio Ki (Homo sapiens [3])	EC50 (Adenosine receptor A2a [4])	Activity (Adenosine receptor A2a [5])	Activity (Adenosine receptor A2a [6])	Kd (Adenosine receptor A2a [7])	Bmax (Adenosine receptor A2a [8])	Bmax (Adenosine receptor A2a [9])	inhibition [10]	Structure (SMILES)
1890 nM	267 nM	171 nM										CCNC(=O)[C@H]1O[C@@H](n2cnc3c(N)nc(NCCc4ccc(CCC(=O)Nc5ccc(O)c([N+](=O)[O-])c5)cc4)nc32)[C@H](O)[C@@H]1O
500 nM	23 nM	207 nM	22	9	2.12 nM	19%	11%	2.24 nM	0.2 pmol	1.65 pmol		CCNC(=O)[C@H]1O[C@@H](n2cnc3c(N)nc(NCCc4ccc(CCC(=O)Nc5ccc(OC(C)=O)c([N+](=O)[O-])c5)cc4)nc32)[C@H](O)[C@@H]1O
	4360 nM	1810 nM									30%	CCNC(=O)[C@H]1O[C@@H](n2cnc3c(N)nc(NCCc4ccc(CCC(=O)Nc5ccc(OC(=O)CCCCN=[N+]=[N-])c([N+](=O)[O-])c5)cc4)nc32)[C@H](O)[C@@H]1O
	3280 nM	1960 nM									37%	CCNC(=O)[C@H]1O[C@@H](n2cnc3c(N)nc(NCCc4ccc(CCC(=O)Nc5ccc(OC(=O)CCCC[C@@H]6SC[C@@H]7NC(=O)N[C@@H]76)c([N+](=O)[O-])c5)cc4)nc32)[C@H](O)[C@@H]1O
